Measurements reported in ChEMBL document CHEMBL1132166, “Synthesis and biological evaluation of dihydrobenzofuran lignans and related compounds as potential antitumor agents that inhibit tubulin polymerization” (J Med Chem, 1999).
One block for each compound: values may come before it.

Experiments:
Tubulin [1] = target: T1, Tubulin (Bos taurus, UniProt Q6B856+Q862L2+Q862F3); assay: (§1) Inhibitory activity against purified bovine brain tubulin.
Procedure, shortened: (§2)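 Tubulin assembly: drug and tubulin were preincubated in glutamate for 15 min at 30 °C, then chilled on ice. GTP was added and assembly started by a 0→30 °C jump in a recording spectrophotometer. After 20 min, mixtures were chilled to 0 °C to confirm reversibility. IC50 was taken from inhibition of the extent of assembly across a drug concentration series (n = 3, SD).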

HL-60 [2] = assay: Inhibitory activity against HL 60 cells; format: functional, cell-based; details: Homo sapiens
Procedure, shortened: (§3)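 HL-60 human leukemia cells were grown for 24 h with compound. Growth was measured as the increase in cell number from time zero, and the IC50 was taken from that growth. Mitotic arrest was scored as the fraction of cells with condensed chromosomes after 24 h at 10 µM.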

[3] = test system: Panel (Carcinoma cell lines); assay: The molar drug concentration required for 50% growth inhibition; format: functional; details: Homo sapiens
Procedure, shortened: (§4)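 NCI in vitro human tumor cell line screening panel; each compound tested at a minimum of five concentrations at 10-fold dilutions, highest 100 µM, over a 48 h assay. GI50 is the molar concentration giving 50% growth inhibition. TGI and LC50 were also derived, and the average log GI50 was taken across all lines tested.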

Tubulin [4] = target: T1, Tubulin; assay: as §1; format: functional; procedure, shortened: as §2
[5] = test system: Panel (Carcinoma cell lines); assay: Average log GI50 value against a panel of human cancer cell lines; format: functional; procedure, shortened: as §4
[6] = target: Tubulin alpha chain (Sus scrofa) (UniProt P02550); details: Homo sapiens; 1.0 uM
Chain of Tubulin alpha chain (Sus scrofa) (P02550 whole entry, looked up): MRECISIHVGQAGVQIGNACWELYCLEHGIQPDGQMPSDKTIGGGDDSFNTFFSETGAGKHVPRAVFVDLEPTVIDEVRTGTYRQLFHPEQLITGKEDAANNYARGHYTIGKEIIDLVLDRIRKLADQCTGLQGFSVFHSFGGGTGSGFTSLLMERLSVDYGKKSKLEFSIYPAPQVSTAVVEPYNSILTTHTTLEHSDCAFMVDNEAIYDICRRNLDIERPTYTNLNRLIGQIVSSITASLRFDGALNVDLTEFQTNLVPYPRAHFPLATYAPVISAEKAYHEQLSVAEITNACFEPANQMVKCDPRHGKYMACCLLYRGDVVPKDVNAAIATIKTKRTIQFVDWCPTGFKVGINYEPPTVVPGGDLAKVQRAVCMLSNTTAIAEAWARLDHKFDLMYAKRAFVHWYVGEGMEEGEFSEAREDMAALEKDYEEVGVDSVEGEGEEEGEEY

[7] = target: Tubulin alpha chain (Sus scrofa) (UniProt P02550); details: Homo sapiens; 5.0 uM
HL-60 [8] = assay: Compound was evaluated for its effect on the growth of HL 60 human leukemia cells; format: functional, cell-based; procedure, shortened: as §3
MDA-MB-231 = assay: Growth inhibitory activity determined against MDA-MB-231/ATCC breast cancer cell line; format: functional; details: Homo sapiens; procedure, shortened: as §4
RPMI-8226 = assay: Growth inhibitory activity determined against RPMI-8226 leukemia cell line; format: functional; details: Homo sapiens; procedure, shortened: as §4
MOLT-4 = assay: Growth inhibitory activity determined against MOLT-4 leukemia cell line.; format: functional; details: Homo sapiens; procedure, shortened: as §4
BT-549 = assay: Cytotoxicity against BT-549 breast cancer cell line; format: functional; details: Homo sapiens; procedure, shortened: as §4
MDA-N = assay: Cytotoxicity against MDA-N breast cancer cell line; format: functional; details: Homo sapiens; procedure, shortened: as §4
CCRF-CEM = assay: Growth inhibitory activity determined against CCRF-CEM leukemia cell line; format: functional; details: Homo sapiens; procedure, shortened: as §4
Hs-578T = assay: Growth inhibitory activity determined against HS 578 T breast cancer cell line; format: functional; details: Homo sapiens; procedure, shortened: as §4
SR = assay: Growth inhibitory activity determined against SR leukemia cell line; format: functional; details: Homo sapiens; procedure, shortened: as §4
MCF7 [9] = assay: Growth inhibitory activity determined against MCF-7/ADR-RES breast cancer cell line; format: functional; details: Homo sapiens; procedure, shortened: as §4
MCF7 [10] = assay: Growth inhibitory activity determined against MCF-7 breast cancer cell line; format: functional; details: Homo sapiens; procedure, shortened: as §4
MDA-MB-4 = assay: Cytotoxicity against MDA-MB-435 breast cancer cell line; format: functional; details: Homo sapiens; procedure, shortened: as §4

Compound: COC(=O)/C=C/c1cc(OC)c2c(c1)[C@@H](C(=O)OC)[C@H](c1ccc(OC)c(OC)c1)O2
IC50 (Tubulin [1]): > 40000 nM | IC50 (HL-60 [2]): 80 nM | GI50 [3]: 5100 nM | IC50 (Tubulin [4]): > 40000 nM

Compound: COC(=O)/C=C/c1cc(OC)c2c(c1)[C@@H](C(=O)OC)[C@H](c1ccc(O)c(OC)c1)O2
GI50 [3]: 3300 nM | IC50 (Tubulin [4]): > 40000 nM

Compound: OCCCc1cc(O)c2c(c1)[C@@H](CO)[C@H](c1ccc(O)c(O)c1)O2
log GI50 [5]: -4.01

Compound: COc1ccc(/C=C\c2cc(OC)c(OC)c(OC)c2)cc1O
inhibition [6]: 88% | inhibition [7]: 100%

More lines, main results first:

IC50 (HL-60 [8]): 200 nM | GI50 (MDA-MB-231): 50 nM | GI50 (RPMI-8226): 55 nM | GI50 (MOLT-4): 81 nM | GI50 (CCRF-CEM): 33 nM | GI50 [3]: 300 nM | GI50 (MCF7 [9]): 54 nM | GI50 [5]: 288 nM | GI50 (MCF7 [10]): 29 nM
Compound: COC(=O)/C=C/c1cc(O)c2c(c1)[C@@H](C(=O)OC)[C@H](c1ccc(O)c(O)c1)O2
GI50 (BT-549): < 10 nM | GI50 (MDA-N): < 10 nM | GI50 (Hs-578T): 45 nM | GI50 (SR): 69 nM | GI50 (MDA-MB-4): < 10 nM

log GI50 [5]: -4.97
Compound: COC(=O)CCc1cc(O)c2c(c1)[C@@H](C(=O)OC)[C@H](c1ccc(O)c(O)c1)O2
